Experimental data as given in ChEMBL document CHEMBL3400019, “Pheophorbide-a conjugates with cancer-targeting moieties for targeted photodynamic cancer therapy” (Bioorg Med Chem, 2015).
Calls of active or inactive are those of the source. No cut-off for these calls is given here. Residues, ends and D or L forms follow the SMILES beside them.

Legend:
[1] = Cellular uptake in human KB cells overexpressing folate receptor at 2 uM after 1 hr by confocal microscopy; assay type: ADME, cell-based; settings: 0.5 h, in the assay text read “after 0.5 hr” for “after 1 hr”
Procedure, shortened: (§1)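 Cells plated on slide dishes overnight (A549 in DMEM, others in RPMI 1640, 10% FBS, 37 °C, 5% CO2); conjugate added to medium at 2 µM, incubated (time per line), washed three times with PBS, imaged by confocal microscopy; excitation 440 nm, emission 655–755 nm.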

KB = assay: Phototoxicity against human KB cells overexpressing folate receptor at 0.1 to 2 uM incubated for 2 hrs followed by 1.25 J/cm'2 light irradiation from red light emitting diode for 24 hrs by MTT assay; assay type: functional, cell-based
Procedure, shortened: (§2)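 Cells seeded at 1 × 10^5 cells/mL overnight, PBS-washed, incubated 2 h in serum-free medium with photosensitizer (from 1 mM DMSO stock); medium removed, irradiated 1.25 J/cm2 red LED (613–645 nm). After 24 h, MTT (5 mg/mL stock) 3 h at 37 °C, formazan dissolved in 0.04 M HCl/isopropanol, OD 570 nm; background-subtracted, % of control; mean ± SD, three experiments.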

A549 [2] = assay: Phototoxicity against folate receptor-negative human A549 cells at 0.1 to 2 uM incubated for 2 hrs followed by 1.25 J/cm'2 light irradiation from red light emitting diode for 24 hrs by MTT assay; assay type: functional, cell-based; procedure, shortened: as §2
A549 [3] = assay: Cellular uptake in folate receptor-negative human A549 cells at 2 uM after 1 hr by confocal microscopy; assay type: ADME, cell-based; settings: a549, 0.5 h, in the assay text read “after 0.5 hr” for “after 1 hr”; procedure, shortened: as §1
U-87MG ATCC = assay: Phototoxicity against human U87MG cells overexpressing alphaVbeta3 at 0.1 to 2 uM incubated for 2 hrs followed by 1.25 J/cm'2 light irradiation from red light emitting diode for 24 hrs by MTT assay; assay type: functional, cell-based; procedure, shortened: as §2
A549 [4] = assay: Phototoxicity against alphaVbeta3-negative human A549 cells at 0.1 to 2 uM incubated for 2 hrs followed by 1.25 J/cm'2 light irradiation from red light emitting diode for 24 hrs by MTT assay; assay type: functional, cell-based; procedure, shortened: as §2
[5] = Cellular uptake in human U87MG cells overexpressing alphaVbeta3 at 2 uM after 1 hr by confocal microscopy; assay type: ADME, cell-based; settings: u-87mg atcc; procedure, shortened: as §1
A549 [6] = assay: Cellular uptake in alphaVbeta3-negative human A549 cells at 2 uM after 1 hr by confocal microscopy; assay type: ADME, cell-based; settings: a549, 1 h; procedure, shortened: as §1
[7] = Cellular uptake in LHRH receptor-negative human SKOV3 cells at 2 uM after 1.5 hr by confocal microscopy; settings: sk-ov-3, 1.5 h
MCF7 [8] = assay: Cellular uptake in human MCF7 cells overexpressing LHRH receptor at 2 uM after 1.5 hrs by confocal microscopy; assay type: ADME, cell-based; settings: mcf7, 1.5 h; procedure, shortened: as §1
FaDu [9] = assay: Induction of apoptosis in human FADU cells overexpressing alphaVbeta6 assessed as decrease in procaspase-3 expression at 0.1 to 1 uM incubated for 1 hr prior to 1.25 J/cm'2 light irradiation from red light emitting diode measured after 24 hrs by Western blotting analysis relative to control
FaDu [10] = assay: Induction of apoptosis in human FADU cells overexpressing alphaVbeta6 assessed as condensation and the fragmentation of nuclear structure at 1 uM incubated for 1 hr prior to 1.25 J/cm'2 light irradiation from red light emitting diode measured after 24 hrs by DAPI staining-based conventional fluorescence microscopy relative to control; assay type: functional, cell-based
Procedure, shortened: (§3)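 A549 and FaDu seeded 5 × 10^5 cells/well, PDT (1 h conjugate, 1.25 J/cm2 red LED, 613–645 nm), 24 h; fixed in 4% paraformaldehyde, stained with 1 µg/mL DAPI 5 min dark at rt, washed ice-cold PBS, nuclear chromatin changes viewed by fluorescence microscopy (×400).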

FaDu [11] = assay: Cellular uptake in human FADU cells overexpressing alphaVbeta6 at 2 uM after 1 hr by confocal microscopy; assay type: ADME, cell-based; procedure, shortened: as §1
FaDu [12] = assay: Induction of apoptosis in human FADU cells overexpressing alphaVbeta6 assessed as reduction in Bcl-2 expression at 0.1 to 1 uM incubated for 1 hr prior to 1.25 J/cm'2 light irradiation from red light emitting diode measured after 24 hrs by Western blotting analysis relative to control; assay type: functional, cell-based
Procedure, shortened: (§4)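 A549 and FaDu seeded 2 × 10^5 cells/well, given PDT (1 h conjugate, 1.25 J/cm2 red LED, 613–645 nm, 35 mW/cm2 at 635 nm peak), then 24 h incubation; lysed, equal protein by SDS–PAGE, PVDF transfer, antibody immunoblot for PARP cleavage, procaspase-3, Bcl-2, Bax.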

A549 [13] = assay: Induction of apoptosis in alphaVbeta6-negative human A549 cells assessed as cellular shrinkage at 1 uM incubated for 1 hr prior to 1.25 J/cm'2 light irradiation from red light emitting diode measured after 24 hrs by DAPI staining-based conventional fluorescence microscopy relative to control; assay type: functional, cell-based
A549 [14] = assay: Cellular uptake in alphaVbeta6-negative human A549 cells at 2 uM after 1 hr by confocal microscopy; assay type: ADME, cell-based; settings: a549, 1 h; procedure, shortened: as §1
A549 [15] = assay: Induction of apoptosis in alphaVbeta6-negative human A549 cells assessed as cell rounding at 1 uM incubated for 1 hr prior to 1.25 J/cm'2 light irradiation from red light emitting diode measured after 24 hrs by DAPI staining-based conventional fluorescence microscopy relative to control; assay type: functional
FaDu [16] = assay: Induction of apoptosis in human FADU cells overexpressing alphaVbeta6 assessed as decrease in cell density at 1 uM incubated for 1 hr prior to 1.25 J/cm'2 light irradiation from red light emitting diode measured after 24 hrs by DAPI staining-based conventional fluorescence microscopy relative to control; assay type: functional
A549 [17] = assay: (§5) Induction of apoptosis in alphaVbeta6-negative human A549 cells assessed as increase in apoptotic cell death incubated for 1 hr prior to 1.25 J/cm'2 light irradiation from red light emitting diode measured after 24 hrs by Annexin V-FITC/propidium iodide staining-based flow cytometry relative to control; assay type: functional
Procedure, shortened: (§6)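 Cells seeded 5 × 10^5 per plate and given photodynamic treatment as in the viability assay: conjugate in serum-free medium, then red LED light (613–645 nm) at 1.25 J/cm2. Harvested 24 h later and washed in cold PBS. Stained 15 min at rt with saturating Annexin V-FITC and PI in HEPES binding buffer (10 mM HEPES, 140 mM NaCl, 2.5 mM CaCl2, pH 7.4). Read by flow cytometry against control.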

FaDu [18] = assay: Induction of apoptosis in human FADU cells overexpressing alphaVbeta6 assessed as cellular shrinkage at 1 uM incubated for 1 hr prior to 1.25 J/cm'2 light irradiation from red light emitting diode measured after 24 hrs by DAPI staining-based conventional fluorescence microscopy relative to control; assay type: functional, cell-based
A549 [19] = assay: Induction of apoptosis in alphaVbeta6-negative human A549 cells assessed as decrease in cell density at 1 uM incubated for 1 hr prior to 1.25 J/cm'2 light irradiation from red light emitting diode measured after 24 hrs by DAPI staining-based conventional fluorescence microscopy relative to control; assay type: functional
A549 [20] = assay: Induction of apoptosis in alphaVbeta6-negative human A549 cells assessed as PARP cleavage at 0.1 to 1 uM incubated for 1 hr prior to 1.25 J/cm'2 light irradiation from red light emitting diode measured after 24 hrs by Western blotting analysis relative to control; assay type: functional, cell-based; procedure, shortened: as §4
FaDu [21] = assay: Induction of apoptosis in human FADU cells overexpressing alphaVbeta6 assessed as increase in Bax expression at 0.1 to 1 uM incubated for 1 hr prior to 1.25 J/cm'2 light irradiation from red light emitting diode measured after 24 hrs by Western blotting analysis relative to control; assay type: functional, cell-based; procedure, shortened: as §4
A549 [22] = assay: Induction of apoptosis in alphaVbeta6-negative human A549 cells assessed as condensation and the fragmentation of nuclear structure at 1 uM incubated for 1 hr prior to 1.25 J/cm'2 light irradiation from red light emitting diode measured after 24 hrs by DAPI staining-based conventional fluorescence microscopy relative to control; assay type: functional, cell-based; procedure, shortened: as §3
FaDu [23] = assay: as §5, with “in” for “in alphaVbeta6-negative”, “FADU” for “A549”, “cells overexpressing alphaVbeta6” for “cells”; assay type: functional; procedure, shortened: as §6
FaDu [24] = assay: Phototoxicity against human FADU cells overexpressing alphaVbeta6 at 0.1 to 2 uM incubated for 2 hrs followed by 1.25 J/cm'2 light irradiation from red light emitting diode for 24 hrs by MTT assay; assay type: functional, cell-based; procedure, shortened: as §2
FaDu [25] = assay: Induction of apoptosis in human FADU cells overexpressing alphaVbeta6 assessed as PARP cleavage at 0.1 to 1 uM incubated for 1 hr prior to 1.25 J/cm'2 light irradiation from red light emitting diode measured after 24 hrs by Western blotting analysis relative to control; assay type: functional, cell-based; procedure, shortened: as §4
A549 [26] = assay: Phototoxicity against alphaVbeta6-negative human A549 cells at 0.1 to 2 uM incubated for 2 hrs followed by 1.25 J/cm'2 light irradiation from red light emitting diode for 24 hrs by MTT assay; assay type: functional, cell-based; procedure, shortened: as §2
FaDu [27] = assay: Induction of apoptosis in human FADU cells overexpressing alphaVbeta6 assessed as cell rounding at 1 uM incubated for 1 hr prior to 1.25 J/cm'2 light irradiation from red light emitting diode measured after 24 hrs by DAPI staining-based conventional fluorescence microscopy relative to control; assay type: functional
MCF7 [28] = assay: Phototoxicity against human MCF7 cells overexpressing LHRH receptor at 0.1 to 2 uM incubated for 2 hrs followed by 1.25 J/cm'2 light irradiation from red light emitting diode for 24 hrs by MTT assay; assay type: functional, cell-based; procedure, shortened: as §2
SK-OV-3 = assay: Phototoxicity against LHRH receptor-negative human SKOV3 cells at 0.1 to 2 uM incubated for 2 hrs followed by 1.25 J/cm'2 light irradiation from red light emitting diode for 24 hrs by MTT assay; assay type: functional, cell-based; procedure, shortened: as §2

## C=Cc1c(C)c2cc3nc(c4c5[nH]c(cc6nc(cc1[nH]2)C(C)=C6CC)c(C)c5C(=O)[C@@H]4C(=O)OC)[C@@H](CCC(=O)NCCOCCOCCNC(=O)CCC(NC(=O)c1ccc(NCc2cnc4nc(N)[nH]c(=O)c4n2)cc1)C(=O)O)[C@@H]3C (some centres not stated)
[1]
  Drug uptake: Active
KB
  Activity: Active
A549 [2]
  Activity: inactive
A549 [3]
  Drug uptake: Not Active

## C=Cc1c(C)c2cc3nc(c4c5[nH]c(cc6nc(cc1[nH]2)C(C)=C6CC)c(C)c5C(=O)[C@@H]4C(=O)OC)[C@@H](CCC(=O)NCCCC(=O)NCCCC[C@H]1NC(=O)[C@@H](Cc2ccccc2)NC(=O)[C@H](CC(=O)O)NC(=O)CNC(=O)[C@H](CCCNC(=N)N)NC1=O)[C@@H]3C
U-87MG ATCC
  Activity: Active
A549 [4]
  Activity: inactive
[5]
  Drug uptake: Active
A549 [6]
  Drug uptake: Not Active

## C=Cc1c(C)c2cc3nc(c4c5[nH]c(cc6nc(cc1[nH]2)C(C)=C6CC)c(C)c5C(=O)[C@@H]4C(=O)OC)[C@@H](CCC(=O)NCCCC(=O)OC[C@H](NC(=O)[C@H](Cc1c[nH]c2ccccc12)NC(=O)[C@H](Cc1cnc[nH]1)NC(=O)[C@@H]1CCC(=O)N1)C(=O)N[C@@H](Cc1ccc(O)cc1)C(=O)N[C@H](CC(C)C)C(=O)N[C@@H](CC(C)C)C(=O)N[C@@H](CCCNC(=N)N)C(=O)N1CCC[C@H]1C(=O)NCC)[C@@H]3C
[7]
  Drug uptake: Not Active
MCF7 [8]
  Drug uptake: Active

## [H][C@]12CSSC[C@]([H])(NC1=O)C(=O)N[C@@H](CCCNC(=N)N)C(=O)NCC(=O)N[C@@H](CC(=O)NCCCNC(=O)CC[C@@H]1c3nc(cc4[nH]c(cc5nc(cc6[nH]c7c(c6C)C(=O)[C@H](C(=O)OC)c37)C(CC)=C5C)c(C=C)c4C)[C@H]1C)C(=O)N[C@@H](CC(C)C)C(=O)N[C@@H](C)C(=O)N[C@@H](CO)C(=O)N[C@@H](CC(C)C)C(=O)N2 (HELM PEPTIDE1{R.G.D.L.A.S.L.C.C}|CHEM1{[C=Cc1c(C)c2cc3nc(c4c5[nH]c(cc6nc(cc1[nH]2)C(C)=C6CC)c(C)c5C(=O)[C@@H]4C(=O)OC)[C@@H](CCC(=O)NCCCN[*:1])[C@@H]3C]}$PEPTIDE1,CHEM1,3:R3-1:R1|PEPTIDE1,PEPTIDE1,8:R3-9:R3|PEPTIDE1,PEPTIDE1,1:R1-9:R2$$$V2.0)
FaDu [9]
  Activity: Active
FaDu [10]
  Activity: Active
FaDu [11]
  Drug uptake: Active
FaDu [12]
  Activity: Active
A549 [13]
  Activity: inactive
A549 [14]
  Drug uptake: Not Active
A549 [15]
  Activity: inactive
FaDu [16]
  Activity: Active
A549 [17]
  Activity: 19.8%
FaDu [18]
  Activity: Active
A549 [19]
  Activity: inactive
A549 [20]
  Activity: inactive
FaDu [21]
  Activity: Active
A549 [22]
  Activity: inactive
FaDu [23]
  Activity: Dose-dependent effect
FaDu [23]; record 2
  Activity: 31.4%
FaDu [24]
  Activity: Active
FaDu [25]
  Activity: Active
A549 [26]
  Activity: inactive
FaDu [27]
  Activity: Active

## C=Cc1c(C)c2cc3nc(c4c5[nH]c(cc6nc(cc1[nH]2)C(C)=C6CC)c(C)c5C(=O)[C@@H]4C(=O)OC)[C@@H](CCC(=O)NCCCC(=O)OC[C@H](NC(=O)[C@@H](Cc1c[nH]c2ccccc12)NC(=O)[C@H](Cc1cnc[nH]1)NC(=O)[C@@H]1CCC(=O)N1)C(=O)N[C@@H](Cc1ccc(O)cc1)C(=O)N[C@H](CC(C)C)C(=O)N[C@@H](CC(C)C)C(=O)N[C@@H](CCCNC(=N)N)C(=O)N1CCC[C@H]1C(=O)NCC)[C@@H]3C
MCF7 [28]
  Activity: Active
SK-OV-3
  Activity: inactive
